Active and inactive are the calls of the source. The rule behind the calls is not given here. Numbered stars: 1 amine (or outer) side, 2 acyl side, 3 side chain; on linkers, the order of the positions; unused ones are H or OH. Bridge positions count the residues as written; N and C are the ends. Square brackets hold non-standard residues; d marks the D form. Peptide text beside a SMILES is read from it. I, II: the chains in the order shown. Dmt = Cc1cc(O)cc(C)c1C[C@H](N)C(=O)O; Ethylenediamine = C(CN[*:2])N[*:1]; Tic = O=C(O)[C@@H]1Cc2ccccc2CN1
Tests used:
[1] = biological target: Mu-type opioid receptor (Rattus norvegicus, UniProt P33535); assay: Displacement of [3H]DAMGO from mu opioid receptor in rat brain membranes; type: cell membranes
Outline: (§1)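 Equilibrium competition binding on P2 membrane preparation of rat brain; mu sites labelled with [3H]DAMGO, delta sites with [3H]deltorphin II. Five to eight graded peptide doses, duplicate wells; Ki via Cheng-Prusoff. Mean ± SEM from three to six independent assays using different synaptosomal preparations.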

[2] = biological target: Delta-type opioid receptor (Rattus norvegicus, UniProt P33533); assay: Displacement of [3H]deltorphin 2 from delta opioid receptor in rat brain membranes; type: cell membranes; outline: as §1
[3] = species: Rattus norvegicus; assay: Selectivity ratio of Ki for rat mu opioid receptor to Ki for rat delta opioid receptor
[4] = biological target: Mu-type opioid receptor (Homo sapiens) (UniProt P35372); assay: Antagonist activity at mu opioid receptor in human SK-N-SH cells assessed as inhibition of loperamide-stimulated [35S]-GTPgammaS binding after 60 mins by liquid scintillation counting; type: functional, cell-based
Outline: (§2)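 [35S]GTPγS binding in cell membranes: delta antagonism measured against deltorphin C-stimulated binding in NG108-15 membranes, mu antagonism against loperamide-stimulated binding in SK-N-SH membranes; antagonism expressed as pA2 from rightward shift of agonist dose-response curves.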

[5] = biological target: Delta-type opioid receptor (Rattus norvegicus) (UniProt P33533); assay: Antagonist activity at delta opioid receptor in rat NG108-15 cells assessed as inhibition of deltorphin C-stimulated [35S]-GTPgammaS binding after 60 mins by scintillation counting; type: functional, cell-based; outline: as §2
[6] = biological target: Delta-type opioid receptor (Mus musculus, UniProt P32300); assay: Antagonist activity at delta opioid receptor in mouse vas deferens; type: functional, tissue-based
[7] = biological target: Mu-type opioid receptor (Cavia porcellus, UniProt P97266); assay: Antagonist activity at mu opioid receptor in guinea pig ileum; type: functional, tissue-based
[8] = species: Rattus norvegicus; assay: Selectivity ratio of Ki for rat delta opioid receptor to Ki for rat mu opioid receptor

Sequence of Mu-type opioid receptor (Cavia porcellus, UniProt P97266) (P97266 whole entry): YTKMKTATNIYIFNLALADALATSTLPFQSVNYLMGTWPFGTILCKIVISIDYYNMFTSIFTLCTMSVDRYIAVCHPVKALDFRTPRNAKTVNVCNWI
Sequence of Delta-type opioid receptor (Rattus norvegicus) (P33533 whole entry): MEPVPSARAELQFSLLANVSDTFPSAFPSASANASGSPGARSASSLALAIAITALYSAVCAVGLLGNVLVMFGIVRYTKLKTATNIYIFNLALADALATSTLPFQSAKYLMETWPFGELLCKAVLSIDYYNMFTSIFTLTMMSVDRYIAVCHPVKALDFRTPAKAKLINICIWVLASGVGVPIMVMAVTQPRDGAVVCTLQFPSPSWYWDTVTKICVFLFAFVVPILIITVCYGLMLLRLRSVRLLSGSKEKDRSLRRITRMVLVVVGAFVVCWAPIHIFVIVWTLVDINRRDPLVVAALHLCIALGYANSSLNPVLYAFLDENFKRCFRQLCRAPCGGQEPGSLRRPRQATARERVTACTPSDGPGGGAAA
Sequence of Delta-type opioid receptor (Rattus norvegicus, UniProt P33533) (P33533 whole entry): as above
Sequence of Delta-type opioid receptor (Mus musculus, UniProt P32300) (P32300 whole entry): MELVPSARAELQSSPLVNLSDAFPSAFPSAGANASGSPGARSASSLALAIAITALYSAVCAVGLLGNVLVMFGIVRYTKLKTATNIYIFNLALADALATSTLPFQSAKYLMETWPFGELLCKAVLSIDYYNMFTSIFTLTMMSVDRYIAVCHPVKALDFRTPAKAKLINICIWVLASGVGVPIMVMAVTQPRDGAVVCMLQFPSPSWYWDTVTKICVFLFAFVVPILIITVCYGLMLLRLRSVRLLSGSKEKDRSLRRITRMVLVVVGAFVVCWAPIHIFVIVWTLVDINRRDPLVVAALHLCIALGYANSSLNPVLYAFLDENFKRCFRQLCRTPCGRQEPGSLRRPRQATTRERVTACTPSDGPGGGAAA
Sequence of Mu-type opioid receptor (Rattus norvegicus, UniProt P33535) (P33535 whole entry): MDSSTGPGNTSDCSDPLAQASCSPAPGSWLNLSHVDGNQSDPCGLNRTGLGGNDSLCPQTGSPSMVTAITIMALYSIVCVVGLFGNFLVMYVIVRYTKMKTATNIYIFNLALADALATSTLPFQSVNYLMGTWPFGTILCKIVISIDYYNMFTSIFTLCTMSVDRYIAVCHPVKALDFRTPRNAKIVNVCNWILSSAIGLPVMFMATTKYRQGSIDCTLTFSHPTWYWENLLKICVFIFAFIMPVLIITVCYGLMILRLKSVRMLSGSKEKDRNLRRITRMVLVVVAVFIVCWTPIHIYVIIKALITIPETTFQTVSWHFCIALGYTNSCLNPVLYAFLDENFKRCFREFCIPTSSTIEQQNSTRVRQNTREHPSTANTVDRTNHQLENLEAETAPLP
Sequence of Mu-type opioid receptor (Homo sapiens) (P35372 whole entry): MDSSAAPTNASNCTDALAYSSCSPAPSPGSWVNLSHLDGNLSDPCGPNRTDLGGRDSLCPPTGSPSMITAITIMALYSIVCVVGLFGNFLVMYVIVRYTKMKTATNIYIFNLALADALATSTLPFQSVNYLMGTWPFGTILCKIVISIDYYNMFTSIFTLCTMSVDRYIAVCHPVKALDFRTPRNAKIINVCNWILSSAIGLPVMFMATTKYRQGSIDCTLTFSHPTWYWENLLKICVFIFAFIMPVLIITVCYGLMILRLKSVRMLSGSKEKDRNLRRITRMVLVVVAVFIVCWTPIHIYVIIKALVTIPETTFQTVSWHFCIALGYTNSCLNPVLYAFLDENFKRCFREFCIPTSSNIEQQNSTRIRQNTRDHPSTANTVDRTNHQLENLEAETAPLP

Row | SMILES | Ki [1] | Ki [2] | Ratio Ki [3] | pA2 [4] | pA2 [5] | IC50 [6] | IC50 [7] | Ratio Ki [8]
1 | Cc1cc(O)cc(C)c1C[C@H](N)C(=O)N1Cc2ccccc2C[C@H]1C(=O)NCC/C=C/CCNC(=O)[C@@H]1Cc2ccccc2CN1C(=O)[C@@H](N)Cc1c(C)cc(O)cc1C | 0.0015 µM |  |  |  |  |  |  | 
2 | Cc1cc(O)cc(C)c1C[C@@H](C(=O)N[C@H]1Cc2c([nH]c3ccccc23)CN(CC(=O)NCCNC(=O)CN2Cc3[nH]c4ccccc4c3C[C@H](NC(=O)[C@H](Cc3c(C)cc(O)cc3C)N(C)C)C2=O)C1=O)N(C)C | 0.344 µM | 0.101 µM | 3.4 | inactive | inactive |  |  | 
3 | Cc1cc(O)cc(C)c1C[C@H](N)C(=O)N1Cc2ccccc2C[C@H]1C(=O)NCCN(CCNC(=O)[C@@H]1Cc2ccccc2CN1C(=O)[C@@H](N)Cc1c(C)cc(O)cc1C)CCNC(=O)[C@@H]1Cc2ccccc2CN1C(=O)[C@@H](N)Cc1c(C)cc(O)cc1C | 0.00778 µM | 0.00375 µM |  |  |  | > 10 µM | > 10 µM | 
4 | Cc1cc(O)cc(C)c1C[C@H](N)C(=O)N1Cc2ccccc2C[C@H]1C(=O)NCCNC(=O)[C@@H]1Cc2ccccc2CN1C(=O)[C@@H](N)Cc1c(C)cc(O)cc1C (I: H-[Dmt]-[Tic] / II: H-[Dmt]-[Tic]; linker I:C-II:C via Ethylenediamine) | 0.0102 µM | 0.00096 µM |  |  |  | > 10 µM | > 10 µM | 
5 | Cc1cc(O)cc(C)c1C[C@H](N)C(=O)N[C@@H]1Cc2c([nH]c3ccccc23)CN(CC(=O)NCCNC(=O)CN2Cc3[nH]c4ccccc4c3C[C@@H](NC(=O)[C@@H](N)Cc3c(C)cc(O)cc3C)C2=O)C1=O | 0.139 µM | 0.211 µM |  | inactive | inactive |  |  | 1.5
6 | Cc1cc(O)cc(C)c1C[C@H](N)C(=O)N[C@@H]1Cc2c([nH]c3ccccc23)CN(CC(=O)NCc2ccc(CNC(=O)CN3Cc4[nH]c5ccccc5c4C[C@@H](NC(=O)[C@@H](N)Cc4c(C)cc(O)cc4C)C3=O)cc2)C1=O | 0.177 µM | 0.361 µM |  | inactive | inactive |  |  | 2
7 | Cc1cc(O)cc(C)c1C[C@H](N)C(=O)N[C@H]1Cc2ccccc2CN(CC(=O)NCCN(CCNC(=O)CN2Cc3ccccc3C[C@H](NC(=O)[C@@H](N)Cc3c(C)cc(O)cc3C)C2=O)CCNC(=O)CN2Cc3ccccc3C[C@H](NC(=O)[C@@H](N)Cc3c(C)cc(O)cc3C)C2=O)C1=O | 0.00806 µM | 0.196 µM |  |  |  | > 10 µM | > 10 µM | 
8 | Cc1cc(O)cc(C)c1C[C@H](N)C(=O)N1Cc2ccccc2C[C@H]1C(=O)O (H-[Dmt]-[Tic]-OH) | 0.00332 µM |  |  |  |  |  |  | 
9 | Cc1cc(O)cc(C)c1C[C@H](N)C(=O)N[C@H]1Cc2ccccc2CN(CC(=O)NCCNC(=O)CN2Cc3ccccc3C[C@H](NC(=O)[C@@H](N)Cc3c(C)cc(O)cc3C)C2=O)C1=O | 0.0161 µM | 0.153 µM |  |  |  |  | > 10 µM | 

Reference: ChEMBL document CHEMBL1154939, “Novel multiple opioid ligands based on 4-aminobenzazepinone (Aba), azepinoindole (Aia) and tetrahydroisoquinoline (Tic) scaffolds” (Bioorg Med Chem Lett, 2010)
